Data taken from ChEMBL document CHEMBL1154198, “Chemical genetics of Plasmodium falciparum” (Nature, 2010).

Tests used:
Plasmodium falciparum [1] = assay: ST_JUDE: Plasmodium falciparum 3D7 EC50 (uM) as measured by SYBR green dye; type: functional, organism-based
Plasmodium falciparum [2] = assay: ST_JUDE: Plasmodium falciparum K1 EC50 (uM) as measured by SYBR green dye; type: functional, organism-based
Plasmodium falciparum [3] = assay: ST_JUDE: Cytotoxicity against Plasmodium falciparum 3D7; type: functional, organism-based
Outline: (§1)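 Asexual P. falciparum grown in human erythrocytes, exposed to compounds for 72 h, and growth read as the DNA quantity in treated versus control cultures. Dose-response run at 12 concentrations from 10 μM to 5 nM.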

Plasmodium falciparum [4] = assay: ST_JUDE: Cytotoxicity against Plasmodium falciparum K1; type: functional, organism-based; outline: as §1
Plasmodium falciparum [5] = assay: ST_JUDE: Cytotoxicity against Plasmodium falciparum V1/S; type: functional, organism-based
Toxoplasma gondii = assay: ST_JUDE: Growth inhibition of to Toxoplasma gondii, in human U-2OS cells, as measured by luciferase.; type: functional, organism-based; settings: RH, U2OS
Outline: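 T. gondii parasites engineered to express luciferase; drug sensitivity read by luminescence.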

Trypanosoma brucei = assay: ST_JUDE: Cytotoxicity using luciferase to measure ATP as an indicator of the viability of Trypanosoma brucei; type: functional, organism-based
Leishmania major = assay: ST_JUDE: Cytotoxicity using Alamar Blue to measure viability of Leishmania major; type: functional, organism-based
Outline: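 L. major promastigotes; drug susceptibility read with Alamar Blue.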

[6] = ST_JUDE: Cytotoxicity using luciferase to measure ATP as an indicator of the viability of human foreskin fibroblast cells (BJ); type: toxicity, cell-based
[7] = ST_JUDE: Cytotoxicity using luciferase to measure ATP as an indicator of the viability of human epithelial hepatocellular carcinoma cells (HepG2); type: toxicity, cell-based
[8] = ST_JUDE: Cytotoxicity using luciferase to measure ATP as an indicator of the viability of human epithelial embryonic kidney cells (HEK293); type: toxicity, cell-based
[9] = ST_JUDE: Cytotoxicity using luciferase to measure ATP as an indicator of the viability of human Burkitt''s lymphoma lymphoblast cells (Raji); type: toxicity, cell-based
Plasmodium falciparum [10] = assay: ST_JUDE: Cytotoxicity against Plasmodium falciparum Dd2; type: functional, organism-based
Plasmodium falciparum [11] = assay: ST_JUDE: Cytotoxicity against Plasmodium falciparum W2; type: functional, organism-based
Plasmodium falciparum [12] = assay: ST_JUDE: Cytotoxicity against Plasmodium falciparum SB-A6; type: functional, organism-based
Plasmodium falciparum [13] = assay: ST_JUDE: Cytotoxicity against Plasmodium falciparum D10 transfected with yeast DHOD; type: functional, organism-based

| SMILES | EC50 (Plasmodium falciparum [1]) | EC50 (Plasmodium falciparum [2]) | EC50 (Plasmodium falciparum [3]) | EC50 (Plasmodium falciparum [4]) | EC50 (Plasmodium falciparum [5]) | EC50 (Toxoplasma gondii) | EC50 (Trypanosoma brucei) | EC50 (Leishmania major) | EC50 [6] | EC50 [7] | EC50 [8] | EC50 [9] | EC50 (Plasmodium falciparum [10]) | EC50 (Plasmodium falciparum [11]) | EC50 (Plasmodium falciparum [12]) | EC50 (Plasmodium falciparum [13]) |
| --- | --- | --- | --- | --- | --- | --- | --- | --- | --- | --- | --- | --- | --- | --- | --- | --- |
| CCCO/C(O)=C1\C(C)=NC2=C(C(=O)CC(c3ccc(OC)c(OC)c3)C2)C1c1ccccc1C (centres undefined) | 308 nM | 292 nM | 134 nM | 110 nM | 98.2 nM | > 22600 nM | 6570 nM | > 17700 nM | > 41300 nM | > 41300 nM | > 41300 nM | > 41300 nM | 89.8 nM | 21.3 nM | 56.5 nM | 68.5 nM |
| COc1ccc(NC(=O)C2c3ccccc3C(=O)N(CC(C)C)C2c2cccs2)cc1OC (centres undefined) | 50.1 nM | 51.8 nM | 105 nM | 110 nM | 132 nM | > 24100 nM | 6930 nM | > 18800 nM | > 44000 nM | > 44000 nM | > 44000 nM | > 44000 nM | 123 nM | 49.6 nM | 90 nM | 91.3 nM |
| CCCN(C(=O)C(=O)Nc1ccc2nc3n(c(=O)c2c1)CCCCC3)c1ccc(OCC)cc1 | 673 nM | 289 nM | 490 nM | 326 nM | 215 nM | > 25900 nM | > 45300 nM | > 20200 nM | > 47300 nM | > 47300 nM | > 47300 nM | > 47300 nM | 700 nM | 334 nM | 346 nM | 220 nM |
| C[n+]1ccccc1/C=C/c1ccc([N+](=O)[O-])cc1 | 1410 nM | 1420 nM | 804 nM | 745 nM | 858 nM | > 18500 nM | > 32400 nM | > 14500 nM | > 33800 nM | > 33800 nM | > 33800 nM | > 33800 nM | 1040 nM | 4230 nM | 1080 nM | 899 nM |
| C=CCn1c(=N)n(CC(O)c2ccc(Cl)c(Cl)c2)c2ccccc21 (centres undefined) | 334 nM | 181 nM | 1080 nM | 602 nM | 788 nM | > 24500 nM | 8340 nM | > 19100 nM | > 44700 nM | 16400 nM | 39200 nM | 26400 nM | 434 nM | 512 nM | 2530 nM | 2630 nM |
| CCc1ccc(S(=O)(=O)NC2=C/C(=N\c3ccccc3)C(=O)c3ccccc32)cc1 | 557 nM | 472 nM | 284 nM | 276 nM | 404 nM | > 16900 nM | 1460 nM | > 13200 nM | 5650 nM | 4290 nM | 5210 nM | 2660 nM | 575 nM | 484 nM | 340 nM | 373 nM |
| CCOC(=O)C1(Cc2cccc(C(F)(F)F)c2)CCN(Cc2ccccc2O)CC1 | 389 nM | 57.6 nM | 1330 nM | 368 nM | 486 nM | > 22600 nM | 11700 nM | > 17700 nM | > 41300 nM | > 41300 nM | > 41300 nM | > 41300 nM | 345 nM | 726 nM | 858 nM | 743 nM |
| CCOc1ccc(Nc2cc(C)c3ccc(O)cc3n2)cc1 | 483 nM | 153 nM | 714 nM | 158 nM | 195 nM | > 28300 nM | 21700 nM | > 22100 nM | > 51700 nM | 30400 nM | > 51700 nM | 34400 nM | 629 nM | 233 nM | 460 nM | 504 nM |
| COc1ccccc1/N=C1\C=C(NS(=O)(=O)c2ccc(C(C)C)cc2)c2ccccc2C1=O | 598 nM | 132 nM | 450 nM | 290 nM | 280 nM | > 18900 nM | 1790 nM | > 14800 nM | > 34500 nM | > 34500 nM | > 34500 nM | > 34500 nM | 627 nM | > 8870 nM | 190 nM | 343 nM |
| COc1ccc(NC(=O)C2c3ccccc3C(=O)N(CC(C)C)C2c2cccs2)cc1 (centres undefined) | 102 nM | 120 nM | 217 nM | 196 nM | 416 nM | > 26100 nM | 7550 nM | > 20400 nM | > 47700 nM | > 47700 nM | > 47700 nM | > 47700 nM | 255 nM | > 12300 nM | 370 nM | 329 nM |
| O=C1C(Nc2ccc(Br)cc2)=C(n2nnc3ccccc32)C(=O)c2ccccc21 | 28.2 nM | 21.6 nM | 60.2 nM | 24.5 nM | 32.6 nM | > 13600 nM | 1310 nM | > 10600 nM | > 24800 nM | > 24800 nM | > 24800 nM | > 24800 nM | 590 nM | > 6370 nM | 80.1 nM | 59.3 nM |
| CCCO/C(O)=C1\C(C)=NC2=C(C(=O)CC(c3ccc(OC)c(OC)c3)C2)C1c1ccccc1Cl (centres undefined) | 24.7 nM | 16.7 nM | 75.2 nM | 37.1 nM | 66 nM | > 21400 nM | 9300 nM | > 16700 nM | > 39100 nM | > 39100 nM | > 39100 nM | > 39100 nM | 50 nM | 17 nM | 26.2 nM | 36.9 nM |
| Cc1ccc(NC(=O)C2c3ccccc3C(=O)N(CC(C)C)C2c2cccs2)c(Cl)c1 (centres undefined) | 463 nM | 747 nM | > 11300 nM | > 11300 nM | 1180 nM | > 24100 nM | 8030 nM | > 18900 nM | > 44100 nM | > 44100 nM | > 44100 nM | > 44100 nM | 981 nM | 849 nM | 741 nM | 628 nM |
| CCCCOc1ccc(N(C(C)=O)C2=C(N3CCCCC3)C(=O)c3ccccc3C2=O)cc1 | 722 nM | 489 nM | 167 nM | 147 nM | 120 nM | > 15600 nM | 4910 nM | > 12200 nM | > 28500 nM | 13700 nM | > 28500 nM | 6970 nM | 382 nM | 483 nM | 104 nM | 62 nM |
| CSC(=S)N/N=C(\c1ccccc1)c1ccccn1 | 232 nM | 364 nM | 563 nM | 862 nM | 404 nM | 1640 nM | 2210 nM | > 18400 nM | > 42900 nM | > 42900 nM | > 42900 nM | 33.4 nM | 0.8 nM | > 11000 nM | 331 nM | 398 nM |
| CCc1ccc(S(=O)(=O)NC2=C/C(=N\c3ccccc3OC)C(=O)c3ccccc32)cc1 | 277 nM | 150 nM | 954 nM | 377 nM | 327 nM | > 21800 nM | 1980 nM | > 17000 nM | 6800 nM | 10300 nM | 9010 nM | 2760 nM | 677 nM | > 10200 nM | 531 nM | 406 nM |
| COC(=O)c1ccc(NC(=O)C2c3ccccc3C(=O)N(CC(C)C)C2c2cccs2)cc1 (centres undefined) | 998 nM | 1220 nM | 1160 nM | 1520 nM | 1730 nM | > 21200 nM | 2330 nM | > 16600 nM | > 38700 nM | > 38700 nM | > 38700 nM | > 38700 nM | 1250 nM | > 9940 nM | 2260 nM | 1360 nM |
| CCCCOc1ccc(N(C(C)=O)C2=C(N3CCOCC3)C(=O)c3ccccc3C2=O)cc1 | 98.9 nM | 95.6 nM | 70.8 nM | 66 nM | 36.4 nM | > 17100 nM | 4010 nM | > 13400 nM | > 31200 nM | 3890 nM | 10900 nM | 3820 nM | 488 nM | 930 nM | 28.9 nM | 21.2 nM |
| Cc1cccc(N2CCN(Cc3cc(Br)ccc3O)CC2)c1C | 425 nM | 153 nM | 372 nM | 178 nM | 255 nM | > 15300 nM | > 26700 nM | > 11900 nM | > 27900 nM | > 27900 nM | > 27900 nM | > 27900 nM | 521 nM | > 7160 nM | 699 nM | 576 nM |
